# From PubChem
# Shown is part of a subset that was picked to be rich in hits.
# NLRP3 yeast inh: NALP3 inflammasome inhibitors in reconstituted yeast, primary screen, luminescence, uHTS; Yeast reconstituted NLRP3/ASC/caspase-1, beta-gal luminescence, 24 h; inhibition, % at 10 µM; 330,000 compounds, 0.39% hits; AID 2825, 2010;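 active means inhibition of 50% or more; inactive means inhibition below 50%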;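 further: plate controls were induced DMSO wells for no effect and uninduced yeast grown without galactose for full effect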
# Calb FLC: C. albicans growth inhibition with fluconazole, primary screen, CaCi-2 strain, Alamar Blue fluorescence. C. albicans CaCi-2 + fluconazole, 48 h. growth inhibition, % (no concentration beside the values). 300,000 compounds, 0.57% hits;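 active means growth inhibition above about 58% in most replicates, limit read from the data, passing the limit was not always enough; inconclusive means exactly half the replicates above a set limit; inactive means most replicates below a set limit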;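 further: all wells also contain fluconazole at 8 µg/ml as a sub-toxic cotreatment; 0% = median of DMSO wells and 100% = median of geldanamycin control wells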
# NALP1 inh: NALP1 inflammasome inhibitors in reconstituted yeast, colorimetric, S. cerevisiae, triplicate retest; S. cerevisiae NALP1/ASC/caspase-1 growth, X-gal OD620, 72 h; 280,000 compounds, 0.61% hits; inhibition, % at 10 µM; in the data active means inhibition mostly above about 24%, no sharp cut-off; inactive means mostly below about 32%
# Lmaj promast: Leishmania major promastigote growth inhibition, primary screen. inhibition, % at 10 µM. Leishmania major promastigotes, resazurin fluorescence viability. 200,000 compounds, 9% hits. AID 1063, 2008; in the data active means inhibition above about 50%;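 further: promastigotes grown with compound for 44 hours at 28 °C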
# T cruzi repl: inhibitors of intracellular T. cruzi growth, primary screen, luminescence, NIH3T3 host cells | T. cruzi beta-gal in NIH3T3, 90 h | inhibition, % (concentration not given with the values) | 300,000 compounds, 1.4% hits;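 active means mean inhibition across valid replicates above about 55%, limit read from the data; inconclusive means mean below that limit but half or more replicates reach it; inactive means mean below it, under half of replicates reach it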;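 further: signal also drops with host cell toxicity which is not excluded here; 0% = plate median of DMSO wells and 100% = zero luminescence signal; higher percent means less beta-gal luminescence so fewer parasites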
#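 assay system = mouse NIH/3T3 fibroblasts infected with β-gal-expressing T. cruzi Tulahuen C4 | input = 5,000 NIH/3T3 host cells per well | buffer or medium = DMEM plus 2% FBS | timing = 3 h host attachment, then at least 90 h co-culture | measured by = GalScreen luminescence, 60 min | evaluation = luminescence reflecting intracellular parasite burden, expressed as percent inhibition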
# PolyA inhibitor: polyadenylation inhibitors in yeast reporter cells, primary screen, luminescence, S. cerevisiae; 300,000 compounds, 0.02% hits; activity score, % at 12 µM; S. cerevisiae SKY197-pL101 polyadenylation reporter, beta-gal luminescence; efflux-impaired pdr1/pdr3 knockout yeast; score 100 = 6 SD above DMSO;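 active means lowest replicate activity score at least 50, where 100 means six control SD above control mean; inconclusive means lowest score under 50 but half or more replicates reach 50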;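 further: yeast exposed to compound for 9 h at 30 °C; higher score means more reporter readthrough which indicates perturbed polyadenylation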
# An asterisk follows results filed as active; ? = inconclusive; / = no result shown.
SMILES,NLRP3 yeast inh,Calb FLC,NALP1 inh,Lmaj promast,T cruzi repl,PolyA inhibitor
Cc1cc([N+](=O)[O-])nn1CC(=O)NCc1ccccc1,6,0,0,/,4,-10
Cn1cc(S(=O)(=O)N2CCc3ccccc32)cc1C(=O)NC(C)(C)C,1,1,23,/,1,-11
CCn1c(=O)c(CCC(=O)NCC2CCCO2)c(C)c2c(C)nn(-c3ccccc3)c21 (configuration not stated),22,-7,26,/,-1,9
Cc1ccsc1/C=C(\C#N)C(=O)NCCCN1CCOCC1,8,3,16,1,-17,6
CCCCN(CC)CCCNC(=O)c1cn(-c2ccc(OC)cc2)c(=O)c2ccccc12,10,2,-82,/,58*,-2
CCC(C)N(C)C1CCN(C(=S)Nc2cccc(SC)c2)CC1 (configuration not stated),15,-4,6,76*,1,-1
Cc1cc(C)cc(N(C(=O)c2nsc(Cl)c2Cl)C(C(=O)NC2CCCC2)c2ccc(O)cc2)c1 (configuration not stated),1,4,14,71*,37,14
CC(=O)NCC(=O)OCc1ccc([N+](=O)[O-])cc1,-8,-24,30,-4,-20,5
CC1(C)CC(=O)C2=C(C1)N=C1c3ccccc3C(=O)C1C2c1ccc(Cl)cc1 (configuration not stated),13,65,24,94*,53,12
COc1ccc2nc(SCC(=O)NC3CCCc4ccccc43)[nH]c2c1 (configuration not stated),-3,1,33,75*,-12,-5
Cc1ccc(-c2nc(CN3CCCCC3c3cccc(F)c3)c(C)o2)o1 (configuration not stated),3,4,6,8,9,-5
CCCn1c(O)c(N=NC(=O)c2ccco2)c2ccccc21,10,59,32,68*,11,-21
CC(=O)N1c2ccc(S(=O)(=O)N3CCCC3C(=O)Nc3ccc(C)cc3)cc2CC1C (configuration not stated),-3,-9,5,/,17,16
CC(C)C1NC(C(=O)O)Cc2c1[nH]c1ccccc21 (configuration not stated),21,-17,14,/,-5,10
O=C(NCCc1ccccc1F)C1CCC(=O)N(Cc2ccc(Cl)cc2)C1 (configuration not stated),-16,-4,17,/,-10,17
Cc1cs/c(=N\N=C2CCCCC2)n1Cc1ccco1,8,1,-3,-9,-13,-17
Cc1ccc(NC(=O)c2cccs2)cc1NC(=O)c1ccco1,9,-8,-21,2,5,0
CCC(C)C(=O)Nc1nc(C)c(-c2csc(Nc3cc(Cl)ccc3OC)n2)s1 (configuration not stated),16,-4,-9,43,3,-2
O=C(CN1CCc2ccccc2C1)NC1CCCC1,3,1,-8,6,-11,-1
CC[n+]1ccccc1/C=C/c1ccc(N(C)C)cc1,/,-56,11,96*,59*,-13
CCCC1(CCC)NC(=O)N(CC(=O)c2cc(C)n(-c3ccc4c(c3)OCO4)c2C)C1=O,1,-1,19,0,20,-4
Cc1ccc(Oc2ncc(CN3CC(C)OC(C)C3)s2)cc1 (configuration not stated),-8,13,0,52*,4,-4
COc1ccc(S(=O)(=O)Nc2c(C)nn(C)c2C)cc1Br,4,/,/,/,/,/
COc1cc(C(=O)NCc2cccnc2)ccc1OCC(=O)Nc1cccc(C(F)(F)F)c1,7,1,/,/,-18,-24
CN(Cc1ccccc1)C(=O)COC(=O)C1=NNC(=O)CC1,4,?,15,52*,-8,15
SMILES,NLRP3 yeast inh,Calb FLC,NALP1 inh,Lmaj promast,T cruzi repl,PolyA inhibitor
COc1ccc([C@H]2CC(=O)C=C(c3cc(C(F)(F)F)cc(C(F)(F)F)c3)C2)cc1,5,/,/,/,/,/
COc1ccc2cc(-c3cc(C(=O)OCC(=O)NC4CCS(=O)(=O)C4)c4ccccc4n3)ccc2c1 (configuration not stated),/,45,2,60*,-2,5
CC(=O)N1/C(=C/c2ccc(N(C)C)cc2)C(=O)c2ccccc21,/,46,-18,100*,25,1
Cc1ccc2c(c1)S/C(=C/c1ccc[n+](CCO)c1)N2C,18,?,5,82*,61*,-12
Cc1cccc2c1NC(=O)C21N2CCCC2C(C(=O)c2ccc3ccccc3c2)C12C(=O)Nc1ccccc12 (configuration not stated),9,-5,/,/,9,15
O=C(CCN1C(=O)[C@@H]2Cc3ccccc3CN2C1=O)NCc1ccc(Cl)cc1,6,8,1,/,5,14
O=C(Nc1nc2cc3c(cc2s1)OCCO3)C1CCCCC1,32,/,/,/,/,/
Cc1ccc(CNC(=O)CN(c2cccc([N+](=O)[O-])c2)S(=O)(=O)c2ccccc2)cc1,15,31,21,97*,18,9
CN1C(=O)/C(=C/c2ccccc2F)Sc2ccc(C(=O)N3CCCC3)cc21,5,18,31,/,-16,5
CNC(=S)N/N=C/c1ccc(-c2ccc(Cl)c([N+](=O)[O-])c2)o1,22,85*,13,2,1,-21
O=C(COc1ccc(/C=N/NC(=O)c2cc3ccccc3o2)cc1Br)Nc1ccccc1,12,2,18,-1,70*,7
COc1ccc(CN2CCN(S(=O)(=O)c3ccc(C)cc3)CC2)cc1OC,11,31,/,/,1,5
CCOc1ccc(-n2c(C)c(C(=O)O)c3cc(OC)ccc32)cc1,19,1,-64,/,-2,-4
CCOC(=O)c1c(C)[nH]c(C)c1C(=O)COC(=O)c1cccc(S(=O)(=O)N(CC)CC)c1,26,25,-4,99*,-6,-8
CC1(C)OC(=O)C(=CNNc2c(Cl)cc(Cl)cc2Cl)C(=O)O1,-16,-15,8,/,7,-29
COc1cc(/C=N/N=C(/N)c2nonc2N)cc(Br)c1OCc1ccccc1C,22,5,9,75*,42,-9
Cc1ccc(S(=O)(=O)N(C)CC(=O)N(CC(C)C)C2CCS(=O)(=O)C2)cc1 (configuration not stated),11,6,/,/,-2,0
COc1cc(CNCc2ccccn2)ccc1OCc1ccccc1Cl,35,12,39,94*,5,2
CCOC(=O)C(CC)n1cnc2c(nnn2-c2ccc(F)cc2)c1=O (configuration not stated),2,0,2,/,-8,-5
Cc1ccc(-c2nn(-c3ccccc3)cc2C(=O)N2CCN(c3ccccn3)CC2)cc1,8,-14,3,25,17,-6
Cc1cc(NCCCn2ccnc2)n2nc(C)c(-c3ccc(Cl)cc3)c2n1,15,51,-10,98*,46,-6
COc1ccc(C(=O)Nc2nc3cc4c(cc3s2)OCO4)c(OC)c1,-8,-9,/,/,-36,-15
CN1CCN(c2nc(-c3ccc(Br)cc3)nnc2-c2ccccc2)CC1,3,-8,1,38,65*,12
COc1cc(OC)c(C2NC(=O)CCC2[N+](=O)[O-])cc1OC (configuration not stated),12,-2,13,/,-14,-13
